The values that follow come from ChEMBL document CHEMBL4118256, “Second Generation of Mannich Base-Type Derivatives with in Vivo Activity against Trypanosoma cruzi” (J Med Chem, 2018).

The subject of series [1] is Trypanosoma cruzi. Description: Trypanocidal activity against Trypanosoma cruzi TINF/CH/1956/Tulahuen DTU 6 epimastigotes after 48 hrs by resazurin dye based assay. The format is functional, organism-based. Particulars: TINF/CH/1956/Tulahuen DTU 6, 48 h. In outline: (§1)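 Exponential-phase epimastigotes were seeded at 5×10^5 mL^-1 with compounds at 100–0.2 µM (DMSO 0.01% v/v) at 28 °C. After 48 h, resazurin was added for another 24 h. SDS was then added and absorbance read at 570 and 600 nm.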
(Resazurin is reduced to fluorescent resorufin, in cell work by metabolically active cells.)

In series [2] the test system is Trypanosoma cruzi. The experiment in a line: Trypanocidal activity against Trypanosoma cruzi IRHOD/CO/2008/SN3 DTU 1 epimastigotes after 48 hrs by resazurin dye based assay. The format is functional, organism-based. To be noted: IRHOD/CO/2008/SN3 DTU 1, 48 h. The method, boiled down: as §1
Series [3] can be described thus: Selectivity index, ratio of IC50 for African green monkey Vero cells to IC50 for Trypanosoma cruzi IRHOD/CO/2008/SN3 DTU 1 epimastigotes. Format: toxicity. To be noted: read-out: Ratio IC50. In outline: (§2)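 SI is Vero IC50 divided by the IC50 for the stated parasite form. For Vero cytotoxicity, cells were seeded at 1.25×10^4 mL^-1 with compounds at 1000–1 µM, incubated 48 h, then given resazurin for a further 24 h (72 h total), with absorbance read at 570/600 nm. Triplicate, four determinations.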

The nature of series [4]: Selectivity index, ratio of IC50 for African green monkey Vero cells to IC50 for Trypanosoma cruzi TINF/CH/1956/Tulahuen DTU 6 epimastigotes. Format: toxicity. Particulars: read-out: Ratio IC50. In outline:
as §2

The subject of a further series is Vero. Description: Cytotoxicity against African green monkey Vero cells assessed as reduction in cell viability after 72 hrs by resazurin dye based assay. To be noted: Chlorocebus sabaeus. The method, boiled down:
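Vero monkey kidney cells grown at 37 °C, 5 % CO2, in RPMI with 10 % heat-inactivated FBS. Seeded at 1.25 × 10^4 mL-1 with compound at 1000 to 1 µM (DMSO 0.01 % v/v). After 48 h, resazurin added for a further 24 h, then SDS. Absorbance read at 570/600 nm. IC50 from triplicates in four separate determinations.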

Series [5] can be described thus: Selectivity index, ratio of IC50 for African green monkey Vero cells to IC50 for Trypanosoma cruzi MHOM/Pe/2011/Arequipa DTU 5 epimastigotes. To be noted: read-out: Ratio IC50. The format is toxicity. The method, boiled down: as §2
In series [6] the test system is Trypanosoma cruzi. The experiment in a line: Trypanocidal activity against Trypanosoma cruzi MHOM/Pe/2011/Arequipa DTU 5 epimastigotes after 48 hrs by resazurin dye based assay. To be noted: MHOM/Pe/2011/Arequipa DTU 5, 48 h. Format: functional, organism-based. In outline:
as §1

Turning to `O=C(CCN1CCN(c2ccc([N+](=O)[O-])cc2)CC1)c1ccc(F)cc1`, the IC50 in the series on Trypanosoma cruzi [1] was found to be 78.1 µM; in the series on Trypanosoma cruzi [2], 54.5 µM; in the series with Vero, 110 µM; with Trypanosoma cruzi [6], 65.8 µM. In addition, the results for the selectivity ratio in series [3], in series [4] and in series [5] were 2, 1.4 and 1.7, respectively.

For the molecule `O=C(CCN1CCN(c2ccc(F)cc2)CC1)c1ccccc1`, the IC50 in the series on Trypanosoma cruzi [1] was 94.1 µM; in the series on Trypanosoma cruzi [2], 32.9 µM; in the series with Vero it was 13.4 µM; in the series on Trypanosoma cruzi [6], 65.7 µM. The selectivity ratio in series [3] is 0.4; in series [4], 0.1; in series [5], 0.2.

For the molecule `O=C(CCN1CCN(c2ccc([N+](=O)[O-])cc2)CC1)c1ccc(OC(F)(F)F)cc1`, the IC50 was determined as 52.1 µM with Trypanosoma cruzi [1], 95 µM in the series on Trypanosoma cruzi [2], 93.2 µM in the series on Vero and 41.1 µM in the series on Trypanosoma cruzi [6]. Besides, the selectivity ratio was 1 in series [3], 1.8 in series [4] and 2.3 in series [5].

As for `COc1ccc(C(=O)CCN2CCN(c3ccc([N+](=O)[O-])cc3)CC2)cc1OC`, the IC50 in the series on Trypanosoma cruzi [1] worked out at 105 µM; in the series on Trypanosoma cruzi [2], 174 µM; in the series with Vero it was 105 µM; in the series on Trypanosoma cruzi [6] it was 94.5 µM. In addition, the selectivity ratio in series [3] was determined as 0.6; in series [4], 1; in series [5] it was 1.1.

With `COc1ccc(N2CCN(CCC(=O)c3ccc(F)cc3)CC2)cc1`, the IC50 is 38.9 µM with Trypanosoma cruzi [1], 22.2 µM in the series with Trypanosoma cruzi [2], 31.9 µM in the series with Vero and 24.5 µM in the series with Trypanosoma cruzi [6]. The selectivity ratio in series [3] is 1.4; in series [4], 0.8; in series [5] it was 1.3.

In the case of `O=C(CCN1CCN(c2ccc(C(F)(F)F)cc2)CC1)c1ccc(C(F)(F)F)cc1`, the 50% inhibitory concentration (IC50) with Trypanosoma cruzi [1] was 43 µM; in the series with Trypanosoma cruzi [2], 34.7 µM; with Vero it was 49.2 µM; in the series with Trypanosoma cruzi [6], 24.3 µM. The selectivity ratio in series [3] came out at 1.4; in series [4] it was 1.1; in series [5], 2.

As to `Cc1ccc(C(=O)CCN2CCN(c3ccc(C(F)(F)F)cc3)CC2)cc1`, the IC50 in the series on Trypanosoma cruzi [1] turned out to be 22.5 µM; in the series on Trypanosoma cruzi [2], 17.6 µM; with Vero it was 140 µM; with Trypanosoma cruzi [6], 14.2 µM. The selectivity ratio in series [3] amounted to 7.9; in series [4], 6.2; in series [5], 9.8.

In the case of `O=C(CCN1CCN(c2ccc([N+](=O)[O-])cc2)CC1)c1ccc(F)c(Cl)c1`, the concentration for half-maximal inhibition (IC50) in the series with Trypanosoma cruzi [1] worked out at 41.5 µM; in the series with Trypanosoma cruzi [2], 51 µM; with Vero, 116 µM; with Trypanosoma cruzi [6], 34.2 µM. In addition, the selectivity ratio is 2.3 in series [3], 2.8 in series [4] and 3.4 in series [5].

Consider `COc1ccc(C(=O)CCN2CCN(c3ccc(Cl)cc3)CC2)cc1OC`, for which the IC50 in the series with Trypanosoma cruzi [1] amounted to 36.6 µM; in the series with Trypanosoma cruzi [2], 43.9 µM; in the series on Vero, 185 µM; with Trypanosoma cruzi [6], 90.3 µM. For the same molecule, the selectivity ratio in series [3] amounted to 4.2; in series [4], 5.1; in series [5] it was 2.1.

Consider `O=C(CCN1CCN(c2ccc(C(F)(F)F)cc2)CC1)c1ccc(Cl)c(F)c1`, for which the half-maximal inhibitory concentration (IC50) amounted to 66.7 µM with Trypanosoma cruzi [1], 49.1 µM in the series on Trypanosoma cruzi [2], 74.3 µM in the series with Vero and 27.6 µM with Trypanosoma cruzi [6]. The selectivity ratio in series [3] is 1.5; in series [4], 1.1; in series [5], 2.7.

In the case of `COc1ccc(C(=O)CCN2CCN(c3ccc(F)cc3)CC2)cc1OC`, the half-inhibitory concentration (IC50) in the series on Trypanosoma cruzi [1] was found to be 103 µM; in the series with Trypanosoma cruzi [2], 61.5 µM; in the series with Vero it was 175 µM; with Trypanosoma cruzi [6], 154 µM. In addition, the selectivity ratio came out at 2.8 in series [3], 1.7 in series [4] and 1.1 in series [5].

As to `O=C(CCN1CCN(c2ccc(F)cc2)CC1)c1ccc(F)c(Br)c1`, the IC50 in the series with Trypanosoma cruzi [1] turned out to be 41.4 µM; in the series on Trypanosoma cruzi [2], 42.4 µM; in the series with Vero it was 352 µM; with Trypanosoma cruzi [6], 38.8 µM. Besides, the selectivity ratio in series [3] worked out at 8.3; in series [4], 8.5; in series [5], 9.1.

In the case of `COc1ccccc1N1CCN(CCC(=O)c2ccc(F)cc2)CC1`, the IC50 was determined as 45.6 µM with Trypanosoma cruzi [1], 40.5 µM with Trypanosoma cruzi [2], 24 µM in the series on Vero and 58.3 µM with Trypanosoma cruzi [6]. Also, the selectivity ratio in series [3] is 0.6; in series [4] it was 0.5; in series [5], 0.4.

On to `O=C(CCN1CCN(c2ccc(Cl)cc2)CC1)c1ccc(F)c(Br)c1`, for which the IC50 with Trypanosoma cruzi [1] was 30.6 µM; in the series with Trypanosoma cruzi [2], 35.1 µM; in the series with Vero it was 206 µM; in the series on Trypanosoma cruzi [6], 26.6 µM. In addition, the figures for the selectivity ratio in series [3], in series [4] and in series [5] were 5.9, 6.7 and 7.7, respectively.

Consider `O=C(CCN1CCN(c2ccc(Cl)cc2)CC1)c1ccc(Cl)c(F)c1`, for which the 50% inhibitory concentration (IC50) was determined as 55.5 µM in the series with Trypanosoma cruzi [1], 51.6 µM in the series on Trypanosoma cruzi [2], 175 µM in the series with Vero and 42 µM in the series with Trypanosoma cruzi [6]. Also, the selectivity ratio turned out to be 3.4 in series [3], 3.2 in series [4] and 4.2 in series [5].

Turning to `COc1ccc(C(=O)CCN2CCN(c3ccc(C(F)(F)F)cc3)CC2)cc1OC`, the IC50 in the series with Trypanosoma cruzi [1] came out at 33.9 µM; with Trypanosoma cruzi [2], 27.8 µM; in the series on Vero, 242 µM; in the series on Trypanosoma cruzi [6], 59 µM. The selectivity ratio in series [3] amounted to 8.7; in series [4], 7.2; in series [5], 4.1.

Turning to `O=C(CCN1CCN(c2ccc(F)cc2)CC1)c1ccc(Cl)c(F)c1`, the IC50 worked out at 46.2 µM in the series on Trypanosoma cruzi [1], 75.3 µM in the series with Trypanosoma cruzi [2], 105 µM with Vero and 39.5 µM with Trypanosoma cruzi [6]. Besides, the selectivity ratio in series [3] worked out at 1.4; in series [4] it was 2.3; in series [5], 2.7.

For the molecule `O=C(CCN1CCN(c2ccc([N+](=O)[O-])cc2)CC1)c1ccc(Br)cc1`, the IC50 stood at 46.2 µM with Trypanosoma cruzi [1], 39.7 µM in the series with Trypanosoma cruzi [2], 79.8 µM in the series with Vero and 27.2 µM with Trypanosoma cruzi [6]. For the same molecule, the selectivity ratio in series [3] came to 2; in series [4] it was 1.7; in series [5], 2.9.

As to `O=C(CCN1CCN(c2ccc(Cl)cc2)CC1)c1ccc(C(F)(F)F)cc1`, the IC50 in the series with Trypanosoma cruzi [1] was determined as 39.1 µM; in the series with Trypanosoma cruzi [2], 38.2 µM; in the series with Vero it was 54.2 µM; in the series with Trypanosoma cruzi [6], 52.7 µM. Moreover, the selectivity ratio is 1.4 in series [3], 1.4 in series [4] and 1 in series [5].

For the molecule `O=C(CCN1CCN(c2ccc(Cl)cc2)CC1)c1ccc(F)c(F)c1`, the IC50 in the series with Trypanosoma cruzi [1] came to 46.2 µM; in the series with Trypanosoma cruzi [2], 13.7 µM; in the series with Vero, 86.2 µM; in the series with Trypanosoma cruzi [6], 15.4 µM. The selectivity ratio in series [3] came to 6.3; in series [4], 1.9; in series [5] it was 5.6.

On to `O=C(CCN1CCN(c2ccc([N+](=O)[O-])cc2)CC1)c1ccc(Cl)c(F)c1`, for which the IC50 worked out at 15.5 µM with Trypanosoma cruzi [1], 32.4 µM in the series with Trypanosoma cruzi [2], 89.2 µM with Vero and 23.8 µM with Trypanosoma cruzi [6]. Further, the selectivity ratio in series [3] came out at 2.8; in series [4], 5.7; in series [5], 3.8.

For `O=C(CCN1CCN(c2ccc(Cl)cc2)CC1)c1ccc(OC(F)(F)F)cc1`, the IC50 was 61.8 µM in the series with Trypanosoma cruzi [1], 34.1 µM in the series on Trypanosoma cruzi [2], 95.6 µM with Vero and 42.2 µM in the series on Trypanosoma cruzi [6]. The selectivity ratio in series [3] was 2.8; in series [4] it was 1.5; in series [5], 2.3.

By IC50 is commonly meant the concentration that gives 50% inhibition.
